As usually defined, the IC50 is the concentration needed to halve the response being measured.

The target in test [1] is Delta-type opioid receptor (Rattus norvegicus, UniProt P33533). The test is described as follows: Displacement of [3H]pCl-DPDP from delta opioid receptor in rat central nervous system membrane. It counts as tissue-based. A digest of the protocol:
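Rat CNS membranes incubated with 1 nM [3H]-pCl-DPDP-enkephalin for 270 min at 20°. Bound and free ligand separated by rapid filtration; radioactivity counted by beta scintillation. Nonspecific binding set with 10^-5 M unlabelled DPDP-enkephalin (specific >70%). IC50 (half-maximal displacement, molar) obtained from displacement curves.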

Test [2] can be described thus: Displacement of [3H]U69593 from kappa opioid receptor in guinea pig cerebellum membrane. The test is classed as cell membranes, Cavia porcellus. A digest of the protocol:
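Guinea pig cerebellum homogenate incubated with 1.5 nM [3H]-U 69593 for 60 min at 20°. Rapid filtration, then beta-scintillation counting. Specific binding defined with 10^-5 M U50488H (>70%). IC50, the molar concentration giving half-maximal displacement, derived from displacement curves.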
(In general: In a radioligand displacement assay an active substance lowers the binding of a labelled ligand.)

The target in the next test is Mu-type opioid receptor (Rattus norvegicus, UniProt P33535). The test can be described thus: Displacement of [3H]DAMGO from mu opioid receptor in rat central nervous system membrane. The test is classed as tissue-based. Put shortly: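 Rat CNS membranes incubated with 1 nM [3H]-DAGO for 60 min at 20°. Bound and free radioligand separated by rapid filtration, then beta-scintillation counting. Specific binding defined with 10^-5 M unlabelled DAGO (>70%). IC50 (molar concentration giving half-maximal displacement) calculated from displacement curves.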
Mu-type opioid receptor, sequence (P33535 whole entry): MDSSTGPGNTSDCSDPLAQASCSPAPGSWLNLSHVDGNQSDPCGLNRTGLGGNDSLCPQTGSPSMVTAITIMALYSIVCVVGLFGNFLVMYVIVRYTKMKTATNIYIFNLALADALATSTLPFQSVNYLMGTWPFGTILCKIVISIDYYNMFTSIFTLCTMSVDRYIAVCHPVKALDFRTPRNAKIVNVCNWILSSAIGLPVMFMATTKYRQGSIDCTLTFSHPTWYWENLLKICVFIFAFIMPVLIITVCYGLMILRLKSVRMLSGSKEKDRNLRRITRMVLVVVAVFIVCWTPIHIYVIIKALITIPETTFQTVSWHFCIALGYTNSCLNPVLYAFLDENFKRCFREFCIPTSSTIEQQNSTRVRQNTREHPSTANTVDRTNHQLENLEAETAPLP

Delta-type opioid receptor, sequence (P33533 whole entry): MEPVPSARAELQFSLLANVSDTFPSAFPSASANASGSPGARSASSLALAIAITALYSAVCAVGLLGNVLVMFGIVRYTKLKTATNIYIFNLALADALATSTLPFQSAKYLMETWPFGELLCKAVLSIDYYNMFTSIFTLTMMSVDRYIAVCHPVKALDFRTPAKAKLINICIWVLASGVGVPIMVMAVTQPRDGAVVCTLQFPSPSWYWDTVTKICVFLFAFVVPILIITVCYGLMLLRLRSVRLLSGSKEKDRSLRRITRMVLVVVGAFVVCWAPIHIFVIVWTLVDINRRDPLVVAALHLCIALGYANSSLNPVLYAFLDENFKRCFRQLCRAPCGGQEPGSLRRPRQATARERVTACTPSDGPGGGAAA

For `C/C=C1/CN2CC[C@@]34c5cc(O)ccc5N(C)[C@@]23CC[C@H]1[C@@]4(CO)C(=O)OC` [DIHYDROAKUAMMINE], the results for the IC50 (in test [1]; in test [2]; on Mu-type opioid receptor) were over 100 µM, 20 µM and 6 µM, respectively.
For the compound `CN1CC[C@@]2(C)c3cc(O)ccc3N(C)[C@@H]12`, the figures for the IC50 (in test [1]; in test [2]; at Mu-type opioid receptor) were 10 µM, 0.3 µM and 0.3 µM, respectively.
Take `C/C=C1/CN2CC[C@@]34c5cc(O)ccc5N(C)[C@]35OC[C@@]4(C(=O)OC)[C@@H]1C[C@H]25` [AKUAMMINE]: the values for the IC50 in test [1] and in test [2] were 20 µM and 4 µM, respectively.

These data come from ChEMBL document CHEMBL1159017, “Akuammine and dihydroakuammine, two indolomonoterpene alkaloids displaying affinity for opioid receptors” (J Nat Prod, 1992).
